Measured values as given in ChEMBL document CHEMBL2021869, “Pharmacological evaluation of a novel cyclic phosphatidic acid derivative 3-S-cyclic phosphatidic acid (3-S-cPA)” (Bioorg Med Chem, 2012).
Calls of active or inactive are those of the source. The rule behind the calls is not given here.

What was measured:
[1] = target: Autotaxin (Homo sapiens) (UniProt Q13822); experiment: Inhibition of ATX-mediated human MDA-MB-231 cell migration at 10 uM after 8 hrs by Cyto Fluor spectrophotometry relative to lysophosphatidyl choline
Procedure, shortened: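 Calcein-AM-stained MDA-MB-231 cells (4 × 10^5 cells/mL in DMEM with 0.1% fatty-acid-free BSA) placed in upper wells over 8-µm pore membranes; lower wells held 200 µM LPC plus 10 µM compound. Incubated 8 h at 37 °C; non-migrated cells wiped off, migrated-cell fluorescence read at 485/530 nm. Percent of LPC-only control; triplicate wells, ≥3 independent experiments.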

[2] = target: Autotaxin (Bos taurus) (UniProt A1A4K5); experiment: Inhibition of ATX in fetal bovine serum using FS-3 as substrate at 0.1 to 10 uM after 2 hrs by fluorescence assay
Procedure, shortened: (§1)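 ATX source: fetal bovine serum, mixed with compound in 0.1% BSA and 1 µM FS-3 in Tris-HCl pH 8.0 buffer (1 mM CaCl2, 1 mM MgCl2, 5 mM KCl, 140 mM NaCl). Fluorescence (485/530 nm) read before and after 2 h at 37 °C; pre-incubation value subtracted, normalized to vehicle as percent inhibition; triplicate wells, mean ± S.E.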

[3] = species: Rattus norvegicus; experiment: Ratio of natural cPA effective dose to compound effective dose for antinociceptive activity in Wistar rat assessed as reduction in somato-somatic C-reflex; type: functional
[4] = tested on: Rattus norvegicus; experiment: Antinociceptive activity in Wistar rat assessed as somato-somatic C-reflex at 0.2 mg/kg, iv by electromyogram analysis relative to control; type: functional
Procedure, shortened: (§2)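 Anesthetised adult male Wistar rats (310–370 g; pentobarbital 50 mg/kg ip); jugular vein catheter for iv dosing at 0.2 mg/kg, blood pressure and heart rate monitored, end-tidal CO2 kept near 3.0%. Reflex EMG evoked by single shocks, averaged over ~50 trials at 3-s intervals; response area expressed as percent of control size 0–15 min before injection; mean ± S.E.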

[5] = tested on: Rattus norvegicus; experiment: (§3) Neuroprotective effect against transient cerebral ischemia-induced delayed neuronal death in Wistar rat hippocampal CA1 region assessed as reduction in pyknosis and shrinkage of cells at 180 ug/kg/5 days dosed through mini-osmotic pump measured after 5 days of occlusion for 8 mins by hematoxylin/eosin based staining relative to control; type: functional, organism-based
Procedure, shortened: (§4)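 Male Wistar rats under halothane; compound (180 µg·kg−1·5 days−1) or 0.2% fatty-acid-free BSA vehicle given by subcutaneous pump implanted 35–60 min before ischemia. Vertebral arteries ligated, both carotids occluded 8 min at ~37.5 °C. On day 5, formalin perfusion and paraffin sections (6 µm) of hippocampal CA1 stained with HE or anti-GFAP.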

[6] = tested on: Rattus norvegicus; experiment: as §3, with “decrease” for “reduction”, “GFAP accumulation” for “pyknosis and shrinkage of cells”, “immunohistochemical” for “hematoxylin/eosin based”; type: functional, organism-based; procedure, shortened: as §4
[7] = tested on: Rattus norvegicus; experiment: Antinociceptive activity in Wistar rat assessed as reduction in A-reflex at 0.2 mg/kg, iv by electromyogram analysis relative to control; type: functional, organism-based; set-up: dose 0.2 mg/kg; procedure, shortened: as §2
[8] = tested on: Rattus norvegicus; experiment: Antinociceptive activity in Wistar rat assessed as reduction in somato-somatic C-reflex at 0.2 mg/kg, iv by electromyogram analysis relative to control; type: functional, organism-based; set-up: dose 0.2 mg/kg; procedure, shortened: as §2
[9] = Lipophilicity, Log P of the compound; type: physicochemical; details: octanol/water
[10] = target: Autotaxin (Bos taurus) (UniProt A1A4K5); experiment: Inhibition of ATX in fetal bovine serum using FS-3 as substrate at 10 uM after 2 hrs by fluorescence assay; procedure, shortened: as §1

`CCCCCCCCCCCCCCCC(=O)OCC1CSP(=O)(O)O1` (racemic) gave an inhibition [1] greater than 40%.
For `CCCCCCCC/C=C\CCCCCCCC(=O)OCC1CSP(=O)(O)O1` (racemic), the inhibition [1] was greater than 40%.
In the case of `CCCCCCCCCCCCCCCCCC(=O)OCC1CSP(=O)(O)O1` (racemic), the inhibition [1] was greater than 40%.
In the case of `CCCCCC/C=C\CCCCCCCC(=O)OC[C@H]1CSP(=O)(O)O1`, the inhibition [2] was “Active”.
For `CCCCCC/C=C\CCCCCCCC(=O)OCC1COP(=O)([O-])C1.[Na+]` (racemic), the “fold change (FC)” value [3] was 10, the inhibition [2] was “Active” and the Activity [4] was 83%.
For `CCCCCC/C=C\CCCCCCCC(=O)OCC1CSP(=O)(O)O1.CCN(CC)CC` (racemic), the Activity [5] was “Active”, the Activity [6] was “Active” and the Activity [4] was 87%. The Activity [7] was “inactive”, the Activity [8] was “Active” and the logP [9] was 5.96. The inhibition [1] was greater than 40%.
In the case of `CCCCCC/C=C\CCCCCCCC(=O)OC[C@@H]1CSP(=O)(O)O1`, the inhibition [10] was 40%.
